# According to ChEMBL document CHEMBL2086284, “(Z)-1-aryl-3-arylamino-2-propen-1-ones, highly active stimulators of tubulin polymerization: synthesis, structure-activity relationship (SAR), tubulin polymerization, and cell growth inhibition studies” (J Med Chem, 2012):
# Columns and labels:
# DU-145 = experiment: Cytotoxicity against androgen receptor-deficient human DU145 cells after 96 hrs by trypan blue exclusion assay; format: functional, cell-based; conditions: DU-145, 96 h
# Summary of the method: (§1)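 Cells grown in DMEM or RPMI with 10% FBS and penicillin-streptomycin. Seeded at 1.0 × 10^5 cells/mL/well in 6-well dishes; compounds were added 24 h later at various concentrations. Viable cells were counted by trypan blue exclusion from duplicate wells after 96 h of treatment, giving a dose-response endpoint.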
# K562 = experiment: Cytotoxicity against human K562 cells after 96 hrs by trypan blue exclusion assay; format: functional, cell-based; conditions: K562, 96 h; summary of the method: as §1
Structure (SMILES),IC50 (DU-145) [nM],IC50 (K562) [nM]
COc1cc(C(=O)/C=C\Nc2cccc(O)c2)cc(OC)c1OC,750,500
COc1cc(OC)c(N/C=C\C(=O)c2c(OC)cc(OC)cc2OC)c(OC)c1,75000,50000
COc1ccc(N/C=C\C(=O)c2cc(OC)c(OC)c(OC)c2)cc1,500,500
COc1ccc(N/C=C\C(=O)c2ccc(OC)cc2)cc1,75000,100000
COc1ccc(N/C=C\C(=O)c2cc(OC)c(OC)c(OC)c2Cl)cc1O,200,250
COc1cc(C(=O)/C=C\Nc2ccc3[nH]ccc3c2)c(Br)c(OC)c1OC,150,200
COc1cc(N/C=C\C(=O)c2cc(OC)c(OC)c(OC)c2)cc(OC)c1OC,40000,25000
COc1ccc(N/C=C\C(=O)c2cc(OC)c(OC)c(OC)c2)cc1Cl,200,250
COc1cc(C(=O)/C=C\Nc2cccc3[nH]ncc23)cc(OC)c1OC,750,2500
COc1ccccc1N/C=C\C(=O)c1cc(OC)c(OC)c(OC)c1,2500,2500
COc1cc(C(=O)/C=C\Nc2ccc(OC(F)(F)F)cc2)cc(OC)c1OC,3000,20000
COc1cc(C(=O)/C=C\Nc2ccc(C(F)(F)F)cc2)cc(OC)c1OC,500,500
COc1cc(OC)c(C(=O)/C=C\Nc2ccccc2O)c(OC)c1,25000,75000
COc1cc(OC)c(C(=O)/C=C\Nc2cc(OC)c(OC)c(OC)c2)c(OC)c1,35000,75000
COc1ccc(N/C=C\C(=O)c2c(OC)cc(OC)cc2OC)cc1,75000,75000
COc1cc(C(=O)/C=C\Nc2cnc3ccccc3c2)cc(OC)c1OC,500,750
COc1cc(C(=O)/C=C\Nc2cccc3cc[nH]c23)cc(OC)c1OC,2500,2500
